In PubChem BioAssay AID977617 (Broad Institute, 2014):
Values joined by “and” are separate entries in the source; they are usually repeats but may differ in a detail not shown here. Equal entries are not always repeated. Active and inactive are the calls of the source.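 The calls were made as follows: active = cell killing, with a fitted half-maximal concentration at or below twice the top valid dose tested; inconclusive = flat fit with a moderate signal drop, or a poor fit; inactive = effect in the rising direction, plus the rest.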

Tests used:
[1] = system: A549 viability, CellTiter-Glo ATP luminescence, 72 h; experiment: A549 cell cytotoxicity, dose response, cytotoxicity control, CellTiter-Glo luminescence, dry powder, set 13 (AID 977617)
How it was run: (§1)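 Material: A549 human lung carcinoma cells, cell-based viability / Input: 1000 cells/well / Dosing: multiple compound concentrations / Timing: 24 h settling, 72 h 37 °C exposure, 5 min reagent / Measured by: luminescence of cellular ATP, CellTiter-Glo diluted 1:1 in PBS / Read-out: ATP signal as viability surrogate, signal drop meaning cytotoxicity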

[2] = as above; settings: A549 viability, CellTiter-Glo ATP luminescence, 72 h; at 26 µM (top of the series)
How it was run: as §1

Molecule `C[C@H](O)C#Cc1ccc2c(c1)O[C@H](CN(C)Cc1ccc(-c3ccccc3)cc1)[C@@H](C)CN([C@@H](C)CO)S2(=O)=O` has an AC50 [1] of 6 µM.

For `C[C@H](O)C#Cc1ccc2c(c1)O[C@@H](CN(C)Cc1ccc(-c3ccccc3)cc1)[C@@H](C)CN([C@H](C)CO)S2(=O)=O`, the activity change, negative = cytotoxicity [2] was 12.2% (inactive).

`C[C@@H](O)C#Cc1ccc2c(c1)O[C@H](CN(C)Cc1ccc(-c3ccccc3)cc1)[C@@H](C)CN([C@@H](C)CO)S2(=O)=O` showed an AC50 [1] of 19.4 µM.

With `C[C@H]1CN([C@@H](C)CO)S(=O)(=O)c2ccc(Br)cc2O[C@H]1CN(C)Cc1ccc(-c2ccccc2)cc1` the activity change, negative = cytotoxicity [2] was -3.47% (inactive).

In the case of `C[C@@H](O)C#Cc1ccc2c(c1)O[C@@H](CN(C)Cc1ccncc1)[C@@H](C)CN([C@@H](C)CO)S2(=O)=O`, the activity change, negative = cytotoxicity [2] is reported as -7.94% (inactive).

With `C[C@H]1CN([C@@H](C)CO)S(=O)(=O)c2ccc(C#CC(C)(C)O)cc2O[C@H]1CN(C)Cc1ccc(-c2ccccc2)cc1` the AC50 [1] was 19.9 µM.

`C[C@H](O)C#Cc1ccc2c(c1)O[C@@H](CN(C)Cc1ccc(-c3ccccc3)cc1)[C@H](C)CN([C@H](C)CO)S2(=O)=O` gave an AC50 [1] of 22.1 µM.

With `C[C@@H](O)C#Cc1ccc2c(c1)O[C@@H](CN(C)Cc1ccc(-c3ccccc3Cl)cc1)[C@@H](C)CN([C@@H](C)CO)S2(=O)=O` the AC50 [1] was 14.4 µM.

With `COc1ccc(-c2ccc(CN(C)C[C@@H]3Oc4cc(C#C[C@@H](C)O)ccc4S(=O)(=O)N([C@@H](C)CO)C[C@@H]3C)cc2)cc1` the AC50 [1] was 14.1 µM.

For `CNC[C@@H]1Oc2cc(Br)ccc2S(=O)(=O)N([C@@H](C)CO)C[C@@H]1C`, the activity change, negative = cytotoxicity [2] was -12.1% (inactive).

Molecule `Cc1cccc(-c2ccc(CN(C)C[C@@H]3Oc4cc(C#C[C@@H](C)O)ccc4S(=O)(=O)N([C@@H](C)CO)C[C@@H]3C)cc2)c1` has an AC50 [1] of 15 µM.

In the case of `COc1ccc(-c2ccc3c(c2)O[C@@H](CN(C)Cc2ccc(-c4ccccc4)cc2)[C@@H](C)CN([C@@H](C)CO)S3(=O)=O)cc1`, the activity change, negative = cytotoxicity [2] is reported as -11.8% (inactive).

Molecule `C[C@H](CO)N1C[C@H](C)[C@@H](CN(C)Cc2ccc(-c3ccccc3)cc2)Oc2cc(C#C[C@@H](C)O)ccc2S1(=O)=O` has an AC50 [1] of 27.1 µM.

`C[C@@H]1CN([C@@H](C)CO)S(=O)(=O)c2ccc(C#C[C@@H](C)O)cc2O[C@H]1CN(C)Cc1ccc(-c2ccccc2)cc1` gave an AC50 [1] of 26.1 µM.

With `C[C@H](O)C#Cc1ccc2c(c1)O[C@@H](CN(C)Cc1ccc(-c3ccccc3)cc1)[C@@H](C)CN([C@@H](C)CO)S2(=O)=O` the AC50 [1] was 22.6 µM.

For `C[C@H](O)C#Cc1ccc2c(c1)O[C@@H](CN(C)Cc1ccc(-c3ccccc3)cc1)[C@H](C)CN([C@@H](C)CO)S2(=O)=O`, the AC50 [1] was 26.1 µM.

For `CO[C@H]1CN(C)C(=O)c2ccc(NC(=O)c3ccc(F)cc3)cc2OC[C@H](C)N(C(=O)c2ccc(F)cc2)C[C@@H]1C`, the activity change, negative = cytotoxicity [2] was 2.69% (inactive).

With `Cc1ccccc1-c1ccc(CN(C)C[C@@H]2Oc3cc(C#C[C@@H](C)O)ccc3S(=O)(=O)N([C@@H](C)CO)C[C@@H]2C)cc1` the AC50 [1] was 16.7 µM.

Work on `COc1cccc(-c2ccc(CN(C)C[C@@H]3Oc4cc(C#C[C@@H](C)O)ccc4S(=O)(=O)N([C@@H](C)CO)C[C@@H]3C)cc2)c1` yielded an AC50 [1] of 15.2 µM.

`Cc1ccc(-c2ccc(CN(C)C[C@@H]3Oc4cc(C#C[C@@H](C)O)ccc4S(=O)(=O)N([C@@H](C)CO)C[C@@H]3C)cc2)cc1` showed an AC50 [1] of 15.7 µM.

With `COc1ccccc1-c1ccc(CN(C)C[C@@H]2Oc3cc(C#C[C@@H](C)O)ccc3S(=O)(=O)N([C@@H](C)CO)C[C@@H]2C)cc1` the AC50 [1] was 12.9 µM.

In the case of `C[C@@H](O)C#Cc1ccc2c(c1)O[C@@H](CN(C)Cc1ccc(-c3ccc(Cl)cc3)cc1)[C@@H](C)CN([C@@H](C)CO)S2(=O)=O`, the AC50 [1] is reported as 9.62 µM.

In the case of `C[C@@H](O)C#Cc1ccc2c(c1)O[C@@H](CN(C)Cc1ccc(-c3cccc(Cl)c3)cc1)[C@@H](C)CN([C@@H](C)CO)S2(=O)=O`, the AC50 [1] is reported as 14.1 µM.

In the case of `C[C@@H](O)C#Cc1ccc2c(c1)O[C@@H](CN(C)S(=O)(=O)c1ccc(-c3ccccc3)cc1)[C@@H](C)CN([C@@H](C)CO)S2(=O)=O`, the activity change, negative = cytotoxicity [2] is reported as 0.446% (inactive).

For `C[C@@H](O)C#Cc1ccc2c(c1)O[C@@H](CN(C)C(=O)c1ccc(-c3ccccc3)cc1)[C@@H](C)CN([C@@H](C)CO)S2(=O)=O`, the activity change, negative = cytotoxicity [2] was -7.04% (inactive).

In the case of `C[C@@H](O)C#Cc1ccc2c(c1)O[C@@H](CN(C)Cc1ccc(-c3ccccc3)cc1)[C@@H](C)CN([C@@H](C)CO)S2(=O)=O`, the AC50 [1] is reported as 17.7 µM and 19 µM.

In the case of `C[C@@H](O)C#Cc1ccc2c(c1)O[C@@H](CN(C)Cc1cccnc1)[C@@H](C)CN([C@@H](C)CO)S2(=O)=O`, the activity change, negative = cytotoxicity [2] is reported as -0.989% (inactive).

`C[C@H](O)C#Cc1ccc2c(c1)O[C@H](CN(C)Cc1ccc(-c3ccccc3)cc1)[C@@H](C)CN([C@H](C)CO)S2(=O)=O` showed an AC50 [1] of 19.4 µM.
